# Mdm2-MdmX inh = inhibitors of human Mdm2/MdmX interaction. O15151+Q00987. SaOS-2 split-luciferase Mdm2/MdmX complementation, luminescence. inhibition, % at 8 µM. 330,000 tested, 3% active;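 active = inhibition of at least 50% at 8 µM in the primary screen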
# Target sequence (O15151 whole entry, looked up): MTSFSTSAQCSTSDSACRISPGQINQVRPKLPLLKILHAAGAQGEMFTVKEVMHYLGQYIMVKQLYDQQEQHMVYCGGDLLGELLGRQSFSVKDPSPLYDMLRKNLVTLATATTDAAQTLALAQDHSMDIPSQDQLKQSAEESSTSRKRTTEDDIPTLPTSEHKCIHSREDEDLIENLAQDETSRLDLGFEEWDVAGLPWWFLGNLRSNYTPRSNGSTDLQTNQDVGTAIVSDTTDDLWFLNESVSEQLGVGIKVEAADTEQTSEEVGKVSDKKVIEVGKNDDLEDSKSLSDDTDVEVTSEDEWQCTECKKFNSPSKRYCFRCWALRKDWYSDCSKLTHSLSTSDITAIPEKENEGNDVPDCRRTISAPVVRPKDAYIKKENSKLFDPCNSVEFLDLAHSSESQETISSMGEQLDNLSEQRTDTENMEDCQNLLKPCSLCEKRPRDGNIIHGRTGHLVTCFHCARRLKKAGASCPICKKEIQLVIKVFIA
# Target sequence (Q00987 whole entry, looked up): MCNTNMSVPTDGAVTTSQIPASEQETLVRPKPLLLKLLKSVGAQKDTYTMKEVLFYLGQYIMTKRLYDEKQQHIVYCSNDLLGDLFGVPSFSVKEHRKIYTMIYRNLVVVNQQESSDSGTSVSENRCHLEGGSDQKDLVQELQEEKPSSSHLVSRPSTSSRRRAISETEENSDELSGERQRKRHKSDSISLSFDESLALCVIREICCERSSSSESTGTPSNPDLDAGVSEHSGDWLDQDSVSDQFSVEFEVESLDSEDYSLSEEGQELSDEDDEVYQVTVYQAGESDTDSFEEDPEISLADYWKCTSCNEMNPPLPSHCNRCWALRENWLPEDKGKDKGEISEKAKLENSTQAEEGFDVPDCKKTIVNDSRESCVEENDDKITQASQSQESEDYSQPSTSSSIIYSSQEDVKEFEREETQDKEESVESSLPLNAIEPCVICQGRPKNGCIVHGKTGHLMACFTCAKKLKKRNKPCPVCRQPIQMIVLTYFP
# T cruzi inh = T. cruzi replication inhibition. AID 1885. 300,000 tested, 1.4% active. T. cruzi beta-gal in NIH3T3, luminescence, 90 h. inhibition, % (test concentration not listed);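 active = mean inhibition across valid replicates above about 55%, limit read from the data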;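 note: signal also drops with host cell toxicity which is not excluded here; 0% = plate median of DMSO wells and 100% = zero luminescence signal; higher percent means less beta-gal luminescence so fewer parasites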
#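 compound dosing = single 50 nL compound addition per well in DMSO | material = NIH/3T3 host cells with β-galactosidase reporter T. cruzi | input = 5,000 host fibroblasts per well | timing = ≥90 h infection period, 3 h prior cell attachment | read-out basis = percent inhibition of parasite-derived β-gal signal | detection = GalScreen β-gal luminescence, detergent lysis, 60 min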
# Beta apoptosis = blocks beta cell apoptosis; 300,000 tested, 0.8% active; AID 435005; INS-1E cytokine-induced death, ATP luminescence, 48 h; percent of positive-control rescue, neutral wells zero; protection from apoptosis, % (no concentration beside the values);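 active = Every replicate reaches about 75%, or at least half do and their mean reaches it too, limit read from the data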;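 note: 0% = cytokine-treated negative control wells and 100% = positive control rescue; higher means more ATP so stronger rescue from cytokine killing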
# CSC inhib = blocks cancer stem cells. 300,000 tested, 1.1% active. cancer stem cell-like cells viability, luminescence. AID 2717. inhibition, % at 7.5 µM; in the data active = inhibition above about 75%; tested in HMLE shEcad cells
# Lmaj promast = inhibitors of Leishmania major promastigote growth | 200,000 tested, 9% active | inhibition, % at 10 µM | Leishmania major promastigotes, resazurin fluorescence viability | AID 1063; in the data active = inhibition above about 50%;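 note: promastigotes grown with compound for 44 hours at 28 °C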
# SKKanGAS inh = blocks kanamycin growth of S. pyogenes SKKanGAS strain; AID 1662; inhibition, % at 7.5 µM; 300,000 tested, 1.3% active; BacTiter-Glo, 6 h;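 active = mean replicate score, as percent of positive control median, at least 50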;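 note: strain carries kanamycin resistance gene driven by streptokinase promoter and grows in 40 µg/ml kanamycin; loss of luminescence reflects streptokinase promoter inhibition or plain growth inhibition; 0% = median of DMSO wells and 100% = positive control at its reference dose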
# * = called active by the depositor; . = no result shown. A selection: hits, their analogues and other compounds. The true share with any hit is near 9.4%.
SMILES,Mdm2-MdmX inh,T cruzi inh,Beta apoptosis,CSC inhib,Lmaj promast,SKKanGAS inh
COc1cccc(C(=O)OC2CCN(C)CC2)c1,-31,70*,-6,-2,2,12
COc1ccc2sc(N(CCCN(C)C)C(=O)c3ccc(S(=O)(=O)N(C)Cc4ccccc4)cc3)nc2c1,34,55*,.,-7,.,0
CCn1c(=O)cc(SCC(=O)N2CCOCC2)c2ccccc21,39,7,-6,0,-2,0
O=C(CCCCCn1c(=S)[nH]c2ccc(N3CCOCC3)cc2c1=O)NCc1ccccc1Cl,8,26,8,30,-8,9
COc1ccc(CN(CCC#N)C(=S)NC(=O)c2ccccc2)cc1,29,-25,5,-5,60*,14
CCC[C@@H](CN1CCC[C@H]1CN1C(N)=NC[C@@H]1Cc1ccccc1)N1C[C@@H](Cc2ccccc2)N(CCCC2CCCC2)C1=N,11,.,-3,4,.,.
CC1(c2ccccc2)CC(C)(C)N(C(=O)CSc2nnc(N)s2)c2ccccc21 (stereo not given),-21,9,-3,-3,15,-7
Cc1ccc(SCc2cc(=O)[nH]c(/N=C(\N)Nc3cccc4ccccc34)n2)cc1,15,-38,-4,1,15,-12
COc1cc(C(=O)COC(=O)c2ccc([N+](=O)[O-])o2)cc(OC)c1OC,14,.,-6,5,.,.
Cc1ccc(C(=O)NCC(=O)NCc2ccc(Cl)cc2)s1,20,.,-6,-13,.,.
O=C(CSc1n[nH]c(=O)[nH]c1=O)N/N=C/c1ccccc1O,15,-10,-1,1,100*,9
O=C(Nc1ccccc1)N(c1ccccc1)C1C=CS(=O)(=O)C1 (stereo not given),-16,-2,-5,-17,.,4
O=C(O)c1ccccc1C(=O)Nc1ccc(S(=O)(=O)Nc2ccc(F)cc2)cc1,-8,-4,-12,-7,.,2
O=C(NCCNc1ccc([N+](=O)[O-])cc1C(F)(F)F)c1ccc(F)cc1,-2,12,4,.,56*,4
Cc1ccc(OCCOCCN(C)C)c(Cl)c1,21,34,-5,.,85*,-4
COc1ccc(-c2cc(-c3cc(OC)ccc3O)[nH]n2)cc1,-79,-12,4,69,91*,15
Cc1ccc(/C=N/NS(=O)(=O)c2ccccc2)o1,-49,3,-15,17,0,1
Cc1ccc(C(=O)NCC(=O)Nc2ccc(S(=O)(=O)Nc3cc(C)nc(C)n3)cc2)cc1,-13,.,-2,-4,.,.
O=C(O)C(C(O)c1ccccc1)[n+]1ccccc1 (stereo not given),1,11,-1,-7,.,5
Cc1sc(NC(=O)/C=C/c2ccc3c(c2)OCO3)nc1-c1ccccc1,33,24,15,108*,42,20
Cc1cccc(-n2c(N)c(-c3nc4ccccc4n3C)c3nc4ccccc4nc32)c1,16,47,3,2,50,78*
Cn1c(=Nc2ccc(N3CCOCC3)cc2)ccc2ccccc21,13,2,2,7,12,-6
Cc1nn(-c2ccc(F)cc2)c2nc(N)c(C#N)c(-c3cccs3)c12,41,39,25,59,-2,20
COCCOC(=O)C1=C(C)NC(=O)NC1c1ccc(-c2cc(Cl)ccc2Cl)o1 (stereo not given),11,27,0,-4,14,12
O=C(C1CC1)N1CCC(C(O)(c2ccccc2)c2ccccc2)CC1,-2,2,-1,-19,95*,3
CC(C)(C)NC(=S)NNC(=O)[C@H]1C[C@@H]1c1ccccc1,-8,-23,-2,-7,.,0
COc1ccc(-c2cnc(N)nc2-c2ccc(OCc3ccccc3)cc2O)cc1,44,58*,-2,30,.,18
CC(C)CCNCC(=O)NC(c1ccccc1)c1ccccc1,25,.,0,-2,13,.
COc1ccccc1C(=O)Nc1ccc(S(=O)(=O)N2CCc3ccccc32)cc1,-59,31,4,9,80*,5
COc1cccc(NC(=O)CSc2nnc(CNC(=O)c3ccccc3F)o2)c1,13,8,-3,3,.,-2

# Screening results from PubChem BioAssay.
